In ChEMBL document CHEMBL1772938, “Optimization of 3-(phenylthio)quinolinium compounds against opportunistic fungal pathogens” (Eur J Med Chem, 2011):

Experiments:
Cryptococcus neoformans [1] = experiment: Antimicrobial activity against Cryptococcus neoformans ATCC 90113 by CLSI method; assay type: functional
Method in brief: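 C. neoformans in Sabouraud dextrose broth, inoculum per the 0.5 McFarland standard. Saline serial dilutions of DMSO samples were tested in duplicate, with a final top concentration of 20 μg/mL. OD 630 nm was read before and after incubation. IC50 was derived from % growth versus concentration. MIC was judged visually as the lowest concentration with no detectable growth. Amphotericin B served as the drug control.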

Candida albicans [2] = experiment: Antimicrobial activity against Candida albicans ATCC 90028 by CLSI method; assay type: functional
Method in brief: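 C. albicans inoculum was made to the 0.5 McFarland standard in Sabouraud dextrose broth or RPMI 1640. Samples came from DMSO stocks serially diluted in saline, in duplicate, starting at a final 20 μg/mL. Plates were read at OD 630 nm before and after incubation. IC50 came from the % growth versus concentration plot; MIC was the lowest concentration with no visible growth. Included: growth, solvent and blank controls, plus amphotericin B.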

Aspergillus fumigatus [3] = experiment: Antimicrobial activity against Aspergillus fumigatus ATCC 90906 by CLSI method; assay type: functional
Method in brief: (§1)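 Modified CLSI broth microdilution. DMSO stocks were serially diluted in saline and run in duplicate. Inoculum was set by the 0.5 McFarland standard in YM broth for MIC, or in RPMI-1640 + 5% Alamar Blue for IC50. The top final concentration was 20 μg/mL. Fluorescence (544ex/590em) was read before and after incubation. IC50 was taken from % growth versus concentration; MIC was read visually as no blue-to-pink change.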

Cryptococcus neoformans [4] = experiment: Antimicrobial activity against Cryptococcus neoformans ATCC 90113 by alamar blue assay; assay type: functional, organism-based
Candida albicans [5] = experiment: Antimicrobial activity against Candida albicans ATCC 90028 by alamar blue assay; assay type: functional, organism-based
Aspergillus fumigatus [6] = experiment: Antimicrobial activity against Aspergillus fumigatus ATCC 90906 by alamar blue assay; assay type: functional, organism-based; method in brief: as §1
Nakaseomyces glabratus [7] = experiment: Antimicrobial activity against Candida glabrata ATCC 90030 by CLSI method; assay type: functional
Method in brief: (§2)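 Modified CLSI microdilution. DMSO samples were serially diluted in saline and tested in duplicate against inoculum adjusted by the 0.5 McFarland standard. The final test range started at 20 μg/mL. Plates were read before and after incubation. IC50 came from % growth versus concentration; MIC was the lowest concentration without visible growth. Growth, solvent, blank and amphotericin B controls were on each plate.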

Pichia kudriavzevii [8] = experiment: Antimicrobial activity against Candida krusei ATCC 6258 by CLSI method; assay type: functional; method in brief: as §2
Nakaseomyces glabratus [9] = experiment: Antimicrobial activity against Candida glabrata ATCC 90030 by alamar blue assay; assay type: functional, organism-based
Pichia kudriavzevii [10] = experiment: Antimicrobial activity against Candida krusei ATCC 6258 by alamar blue assay; assay type: functional, organism-based
[11] = Selectivity index, ratio of TC50 for african green monkey Vero cells to IC50 for Cryptococcus neoformans ATCC 90113; assay type: toxicity, cell-based; settings: read-out: Selectivity Index
Vero = experiment: Cytotoxicity against african green monkey Vero cells at 10 ug/ml after 48 hrs by neutral red assay; assay type: cell-based; settings: chlorocebus sabaeus
Method in brief: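 VERO kidney cells were seeded at 25,000 cells/well and incubated 24 h. Samples were added up to 10 μg/mL and incubated a further 48 h. Viable cells were counted by neutral red uptake. IC50 came from growth-inhibition dose curves. Doxorubicin was the positive control and DMSO the vehicle control.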

Row | Structure (SMILES) | MFC (Cryptococcus neoformans [1]) | MIC (Cryptococcus neoformans [1]) | MFC (Candida albicans [2]) | MIC (Candida albicans [2]) | MFC (Aspergillus fumigatus [3]) | MIC (Aspergillus fumigatus [3]) | IC50 (Cryptococcus neoformans [4]) | IC50 (Candida albicans [5]) | IC50 (Aspergillus fumigatus [6]) | MFC (Nakaseomyces glabratus [7]) | MIC (Nakaseomyces glabratus [7]) | MFC (Pichia kudriavzevii [8]) | MIC (Pichia kudriavzevii [8]) | IC50 (Nakaseomyces glabratus [9]) | IC50 (Pichia kudriavzevii [10]) | selectivity ratio [11] | Activity (Vero)
1 | FC(F)(F)c1ccccc1Sc1cc2ccccc2[n+](CCCCCC2CCCCC2)c1.[I-] | 1.3 µg/mL | 0.6 µg/mL | 2.5 µg/mL | 2.5 µg/mL | 5 µg/mL | 5 µg/mL | 0.3 µg/mL | 1.1 µg/mL | 1.8 µg/mL | 10 µg/mL | 5 µg/mL | 1.3 µg/mL | 1.3 µg/mL | 3 µg/mL | 1.1 µg/mL | > 33 | Non-toxic
2 | Oc1ccc(Sc2cc3ccccc3[n+](CCCCCC3CCCCC3)c2)cc1.[I-] | 2.5 µg/mL | 1.3 µg/mL | 20 µg/mL | 10 µg/mL | > 20 µg/mL | 20 µg/mL | 0.7 µg/mL | 3.9 µg/mL | 7.9 µg/mL | > 20 µg/mL | > 20 µg/mL | 5 µg/mL | 5 µg/mL | > 20 µg/mL | 1.5 µg/mL | > 14 | Non-toxic
3 | FC(F)(F)c1ccccc1Sc1cc2ccccc2[n+](CCCCCc2ccccc2)c1.[I-] | 10 µg/mL | 5 µg/mL | > 20 µg/mL | > 20 µg/mL | > 20 µg/mL | > 20 µg/mL | 2.2 µg/mL | 12 µg/mL | 6.9 µg/mL |  |  |  |  |  |  |  | Non-toxic
4 | Cc1ccccc1Sc1cc2ccccc2[n+](CCCCCc2ccccc2)c1.[I-] | 20 µg/mL | 5 µg/mL | > 20 µg/mL | > 20 µg/mL | > 20 µg/mL | > 20 µg/mL | 4 µg/mL | > 20 µg/mL | > 20 µg/mL |  |  |  |  |  |  |  | Non-toxic
5 | Fc1cccc(Sc2cc3ccccc3[n+](CCCCCc3ccccc3)c2)c1.[I-] | > 20 µg/mL | 10 µg/mL | > 20 µg/mL | > 20 µg/mL | > 20 µg/mL | 20 µg/mL | 7 µg/mL | > 20 µg/mL | 5 µg/mL |  |  |  |  |  |  |  | Non-toxic
6 | Oc1cccc(Sc2cc3ccccc3[n+](CCCCCC3CCCCC3)c2)c1.[I-] | 5 µg/mL | 2.5 µg/mL | 20 µg/mL | 10 µg/mL | > 20 µg/mL | 20 µg/mL | 1.3 µg/mL | 3.5 µg/mL | 10 µg/mL | > 20 µg/mL | > 20 µg/mL | 20 µg/mL | 10 µg/mL | > 20 µg/mL | 5.1 µg/mL | > 7.7 | Non-toxic
7 | FC(F)(F)c1cccc(Sc2cc3ccccc3[n+](CCCCCC3CCCCC3)c2)c1.[I-] | 0.6 µg/mL | 0.6 µg/mL | 5 µg/mL | 2.5 µg/mL | > 20 µg/mL | 2.5 µg/mL | 0.4 µg/mL | 1.3 µg/mL | 2.2 µg/mL | 10 µg/mL | 10 µg/mL | 2.5 µg/mL | 2.5 µg/mL | 4.6 µg/mL | 1.2 µg/mL | > 25 | Non-toxic
8 | Fc1ccccc1Sc1cc2ccccc2[n+](CCCCCc2ccccc2)c1.[I-] | > 20 µg/mL | 20 µg/mL | > 20 µg/mL | > 20 µg/mL | > 20 µg/mL | 20 µg/mL | 9.5 µg/mL | > 20 µg/mL | 9 µg/mL |  |  |  |  |  |  |  | Non-toxic
9 | N#Cc1cccc(Sc2cc3ccccc3[n+](CCCCCC3CCCCC3)c2)c1.[I-] | 5 µg/mL | 1.3 µg/mL | 20 µg/mL | 20 µg/mL | > 20 µg/mL | 20 µg/mL | 0.7 µg/mL | 6.7 µg/mL | 19 µg/mL | 20 µg/mL | 20 µg/mL | 10 µg/mL | 5 µg/mL | 13 µg/mL | 1.4 µg/mL | > 14 | Non-toxic
10 | N#Cc1ccc(Sc2cc3ccccc3[n+](CCCCCC3CCCCC3)c2)cc1.[I-] | 5 µg/mL | 1.3 µg/mL | 20 µg/mL | 10 µg/mL | > 20 µg/mL | 20 µg/mL | 0.5 µg/mL | 6.2 µg/mL | 19 µg/mL | 20 µg/mL | 10 µg/mL | 10 µg/mL | 5 µg/mL | 6.3 µg/mL | 2.3 µg/mL | > 20 | Non-toxic
11 | Fc1ccc(Sc2cc3ccccc3[n+](CCCCCc3ccccc3)c2)cc1.[I-] | > 20 µg/mL | 20 µg/mL | > 20 µg/mL | > 20 µg/mL | > 20 µg/mL | 20 µg/mL | 15 µg/mL | > 20 µg/mL | 9 µg/mL |  |  |  |  |  |  |  | Non-toxic
12 | FC(F)(F)c1ccc(Sc2cc3ccccc3[n+](CCCCCC3CCCCC3)c2)cc1.[I-] | 0.6 µg/mL | 0.6 µg/mL | 2.5 µg/mL | 2.5 µg/mL | > 20 µg/mL | 2.5 µg/mL | 0.3 µg/mL | 0.8 µg/mL | 1.7 µg/mL | 10 µg/mL | 10 µg/mL | 5 µg/mL | 2.5 µg/mL | 4.7 µg/mL | 1.3 µg/mL | > 33 | Non-toxic
13 | FC(F)(F)c1cccc(Sc2cc3ccccc3[n+](CCCCCc3ccccc3)c2)c1.[I-] | 10 µg/mL | 5 µg/mL | > 20 µg/mL | > 20 µg/mL | > 20 µg/mL | > 20 µg/mL | 2.1 µg/mL | 14 µg/mL | 17 µg/mL |  |  |  |  |  |  |  | Non-toxic
